Here are results for ten compounds from ChEMBL document CHEMBL1157559, “Synthesis and biological evaluation of novel pyrazolyl-2,4-thiazolidinediones as anti-inflammatory and neuroprotective agents” (Bioorg Med Chem, 2010).

The test system of series [1] is Rattus norvegicus. Description: Gastrointestinal toxicity in Wistar albino rat assessed as ulceration at 100 mg/kg/day, po administered twice daily for 3 days. The format is organism-based. Also noted: route oral. The note with it: in vivo, 72 h. The essentials:
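Male rats 180–200 g, groups of five, fasted 12 h with water available. Compounds given orally as two equal doses at 0 and 12 h, 100 mg/kg per day, for three successive days; vehicle control 1% gum acacia. Rats killed 6 h after last dose. Stomach opened along greater curvature, washed with cold saline and inspected under 3× lens for hyperemia, hemorrhage, erosions or ulcers.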

A short description of series [2]: Acute toxicity in po dosed Swiss albino mouse after 24 hrs. It is filed as organism-based. The note with it: in vivo, read-out: ALD50. The essentials:
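Four groups of five Swiss albino mice (20–30 g), fasted 24 h beforehand, given compounds orally at graded doses of 0–300 mg/kg. Mortality recorded at each dose level after 24 h to estimate the acute lethal dose (ALD50).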

The test system of series [3] is THP-1. Description: Cytotoxicity against LPS and IFN-gamma-stimulated human THP1 cells after 24 hrs. It is filed as functional, cell-based. The note with it: THP-1, 24 h. Put shortly: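 THP-1 cells, 24-well, in DMEM-F12 with 5% FBS. Compound or DMSO added 15 min before LPS 0.5 µg/mL plus IFN-γ 150 U/mL. After 24 h, LDH release (fraction of Triton-lysed value, OD 490) and MTT were read. EC50 taken from curves of at least three independent experiments; the lower of the two assay values was reported.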

Series [4] deals with THP-1. Description: Inhibition of MCP1 release in human THP1 cells after 24 hrs by ELISA. It is filed as functional, cell-based. Put shortly:
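THP-1 cells pretreated 15 min with compound, then stimulated with LPS 0.5 µg/mL plus IFN-γ 150 U/mL. After 24 h, MCP-1 (ng/mL) measured in cell-free medium by ELISA.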
(In general: ELISA stands for enzyme-linked immunosorbent assay.)

For series [5], the system named is SH-SY5Y. Nature of the series: Antineurotoxicity in human SH-SY5Y cells assessed as inhibition human THP1 cell supernatant-induced cytotoxicity compound pretreated 24 to 48 hrs to THP1 cells measured after 72 hrs of supernatant addition. It is filed as functional, cell-based. Put shortly: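 THP-1 cells in DMEM-F12 with 5% FBS, pretreated 15 min with compound or DMSO, then stimulated with LPS 0.5 µg/mL plus IFN-γ 150 U/mL for 24 or 48 h. Cell-free supernatant transferred to SH-SY5Y cells plated 24 h earlier. After 72 h, viability by LDH release and MTT. IC50 from curves of at least three independent experiments.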

Structures are written as SMILES. Activity calls are given as the source filed them. No cut-off for these calls is given here. Bounds are passed on as bounds.

As to `COc1ccc2c(c1)c(CC(=O)O)c(C)n2C(=O)c1ccc(Cl)cc1` [INDOMETHACIN], in series [1], the Activity worked out at 100%.

In general, EC50 refers to the concentration that produces a half-maximal response. A low value points to a more potent agent. The term IC50 denotes the concentration needed to halve the response being measured. Regarding `O=C1S/C(=C\c2cn(-c3ccccc3)nc2-c2ccccc2)C(=O)N1Cc1ccc(Cl)cc1`, the LD50 at 24 h in series [2] was over 300 mg/kg. In series [3], this compound displayed a concentration giving a half-maximal response (EC50) of 50 µM. Moreover, the inhibition entry in series [4] is “inactive”. Moreover, the 50% inhibitory concentration (IC50) in series [5] came to 80 µM.

With `O=C1S/C(=C\c2cn(-c3ccccc3)nc2-c2ccccc2)C(=O)N1Cc1cccc(Br)c1`, the LD50 at 24 h in series [2] is over 300 mg/kg. In addition, in series [3], the EC50 is over 100 µM. Moreover, in series [4], the inhibition entry is “inactive”.

Take `C=CCN1C(=O)S/C(=C\c2cn(-c3ccccc3)nc2-c2ccccc2)C1=O`: the LD50 at 24 h in series [2] is over 300 mg/kg. Also, the EC50 in series [3] was over 100 µM. In addition, in series [4], the inhibition result was “inactive”. For the same compound, the IC50 in series [5] came to 50 µM.

With `O=C1S/C(=C\c2cn(-c3ccccc3)nc2-c2ccccc2)C(=O)N1Cc1ccccc1`, in series [2], the LD50 at 24 h is over 300 mg/kg. Further, the EC50 in series [3] is over 100 µM. Also, in series [4], the inhibition result was “inactive”.

In the case of `O=C1S/C(=C\c2cn(-c3ccccc3)nc2-c2ccc(Cl)cc2)C(=O)N1Cc1cccc(Br)c1`, the LD50 at 24 h in series [2] is over 300 mg/kg. The compound also gave an EC50 in series [3] of 5 µM. For the same compound, the inhibition entry in series [4] is “inactive”. Also, the IC50 in series [5] stood at 8 µM.

On to `O=C1S/C(=C\c2cn(-c3ccccc3)nc2-c2ccc(Cl)cc2)C(=O)N1Cc1ccc(Cl)cc1`, for which the LD50 at 24 h in series [2] is over 300 mg/kg. In series [3], this compound yielded an EC50 of 4 µM. The inhibition result in series [4] was “inactive”.

With `CCCN1C(=O)S/C(=C\c2cn(-c3ccccc3)nc2-c2ccc(Cl)cc2)C1=O`, in series [2], the LD50 at 24 h was over 300 mg/kg. Further, the EC50 in series [3] is over 100 µM. Also, in series [4], the inhibition result is “inactive”.

Turning to `O=C1S/C(=C\c2cn(-c3ccccc3)nc2-c2ccc(Cl)cc2)C(=O)N1Cc1ccccc1`, the LD50 at 24 h in series [2] is over 300 mg/kg. The compound also gave an EC50 in series [3] of 1 µM. In addition, in series [4], the inhibition entry was “inactive”. In addition, in series [5], the IC50 amounted to 8 µM.

As for `CCCN1C(=O)S/C(=C\c2cn(-c3ccccc3)nc2-c2ccccc2)C1=O`, the LD50 at 24 h in series [2] is over 300 mg/kg. Further, the EC50 in series [3] is over 100 µM. Further, the inhibition result in series [4] is “inactive”.
